Tested on: MS2 coat protein
Experiment: apparent Kd, MS2 coat protein; higher = weaker binding; RNA-MaP array; FMN 200 µM where present
Summary of the method: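 Green signal from SNAP-549-labelled MS2 coat protein was normalised to red-channel RNA signal and to the median Fmax of control clusters. The protein was titrated from 0.7 or 1.5 nM, doubling to 3 µM, without and then with constant ligand, over designs transcribed by stalled E. coli RNA polymerase on Illumina sequencing-chip clusters, in 100 mM Tris-HCl pH 7.5, 80 mM KCl, 4 mM MgCl2, BSA, DTT, yeast tRNA and Tween-20. The apparent Kd is the median of filtered per-cluster binding-curve fits.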

[1] = designed as: ON switch for flavin mononucleotide, no ligand
[2] = ligand present: flavin mononucleotide, designed as: ON switch for flavin mononucleotide
[3] = designed as: OFF switch for flavin mononucleotide, no ligand
[4] = ligand present: flavin mononucleotide, designed as: OFF switch for flavin mononucleotide

Sequence | apparent Kd [1] | apparent Kd [2] | apparent Kd [3] | apparent Kd [4]
AAAAAAAAAAGACAGGAUAUCCAAAAAAAAACAUGAGGAUCACCCAUGUAAAAAAAAAAAAAAUGGGAGAAGGGUCAAAAAAAAAA | 63.2 nM | 32.1 nM | – | –
AAAAAAAAAAGUCAGGAUAUGCAGGGCGGGACAUGAGGAUCACCCAUGUGGCGGAAAAAAAAAAAGCAGAAGGGACGAAUAAAAAA | 53.2 nM | 27.4 nM | – | –
AAAAAAAAGCCCAAGGAUAUCCGGAUGAAGACAUGAGGAUCACCCAUGUGAAAAAAAAAAUAUGAGGAGAAGGUGGGAAAAAAAAA | 83.6 nM | 61.6 nM | – | –
AAAAAACAAGGAUAUACGCAGGAGGGUUGUCUUAAUUUUUGACAUGAGGAUCACCCAUGUAGAAGGUGUUAAAA | – | – | 237 nM | 507 nM
AAAAAACAUGAGGAUCACCCAUGUGAGGAUAUGCGAAAAAAAAAAAAAAAAAAAAAAAGCAGAAGGCACAAAAA | – | – | 43.9 nM | 60.8 nM
AAAAAACAUGAGGAUCACCCAUGUGAGGAUAUGCGAAAAAAAAAAAAAAAAAAAAAAAGUAGAAGGCACAAAAA | – | – | 48.5 nM | 173 nM
AAAAAGCGAGGAUAUACGAGUCAAAGAAAAGACAAGGAGAAACAUGAGGAUCACCCAUGUAGAAGGCGCAAAAA | – | – | 20.5 nM | 23.3 nM
AAAAAGGCAGGAUAUACAAAAAAAUUUUUAAAAAAAAAAAAACAUGAGGAUCACCCAUGUAGAAGGGCCAAAAA | – | – | 54.2 nM | 51.7 nM
AAAAAGGCAGGAUAUACGAGUCAAAGAAAAGACAAAAAGGGACAUGAGGAUCACCCAUGUAGAAGGGCCAAAAA | – | – | 36.9 nM | 227 nM
AAAAAGUCAGGAUAUACGAAAAAAAAAAAAAAAAAAAAAAAGUAGAAGGGACAUGAGGAUCACCCAUGUAAAAA | – | – | 78.2 nM | 58.8 nM
AAAAAGUCAGGAUAUCGUAGAAAAAUAUAAAUAAGAAAGUACGAGAAGGGACAUGAGGAUCACCCAUGUAAAAA | – | – | 33.1 nM | 36.9 nM
AAAAAGUGAGGAUAUGCACUGUCCUGUAGACACGAGCAGUUGUAGAAGGCACAUGAGGAUCACCCAUGUUUAAA | – | – | 29.2 nM | 25.9 nM
AAAACACAUGAGGAUCACCCAUGUGAGGAUAUCGUGCAGUAGACGAAAGUCUACUGCACGAGAAGGCACAAGGA | – | – | 49 nM | 81.3 nM
AAAACAUGAGGAUCACCCAUGUAAAGAUCAAUUAAAAUGAGUGAGGAUAUACUAAAUUAUUUAUAGUAGAAGGCACUGGGUACA | 25 nM | 26.3 nM | – | –
AAAACAUGAGGAUCACCCAUGUAUAGAGCGGUUAAUAAAGGUGAGGAUAUACUAAAUUUUAUAUAGUAGAAGGCACUGGGUACU | 26.7 nM | 30.5 nM | – | –
AAAACUCACGUAGGAUAUCAUUCCUUAAGGUAGUGAGAAGGACGUGACUACAUGUCCUAAAACAUGAGGAUCACCCAUGUAGGC | – | – | 33.5 nM | 26.5 nM
AAAACUUCAGAGAAGGACCCAUCGGCGAGAUGGGUAGGAUAUCUGACUUGAGGUGUCCUGACAUGAGGAUCACCCAUGUAUAAA | – | – | 418 nM | 61.4 nM
AAAAGACAUGAGGAUCACCCAUGUCAGGAUAUCUUCCGUAGGCCGAAUGGCUUCCGGUGGAGAAGGGACAUCGG | – | – | 50.7 nM | 104 nM
AAAAUACAUGAGGAUCACCCAUGUUAGGAUAUGCAAAGCCCAGUUAGCUUUUGGGUAGGUAGAAGGGACGGGUA | – | – | 23.4 nM | 20.2 nM

Sequence | apparent Kd [1] | apparent Kd [2] | apparent Kd [3] | apparent Kd [4]
AAAAUCACAUGAGGAUCACCCAUGUACCGAGCUAGGGCUACAUAGGAUAUGACAAGUAUAGCUUGUCAGAAGGGUGAGUCUCGC | 166 nM | 258 nM | – | –
AAACACGGACAUGAGGAUCACCCAUGUGGCGAAAGCCUUGGGAGAAGGCCGAUUGCAAAGCAAUCGGAGGAUAUCCAUACCGUG | 17.8 nM | 6.03 nM | – | –
AAACAUGUCCGAGGAUAUCUGGAAACAUUUUCAAGAGAAGGCGGACAUGAGGAUCACCCAUGUCUCUCCUCAUCAACCACAAAU | – | – | 8.83 nM | 56.2 nM
AAACCACAUGAGGAUCACCCAUGUCAAGAGAGACUAGGAUAUCUGAAUUAAUUAAAUUAAGGAGAAGGAGUGAAAA | 121 nM | 64.8 nM | – | –
AAACUGGAGGACAAGGAUAUGUGCUCUACGACAUGAGGAUCACCCAUGUGAGACGUAGUAGUGAAACAGAAGGUGUCCUAUUGUA | 20.1 nM | 11.6 nM | – | –
AAAGACAGACAUGAGGAUCACCCAUGUUACGAAGAUAAUGGGAGAAGGGCGAUUGCAAAGCAAUCGCAGGAUAUUCGUAUUGUC | 21.1 nM | 8.93 nM | – | –
AAAGAGACAGGAUAUACAUGGGUGAUAAAAAUCAUGUAAAAACAUGAGGAUCACCCAUGUAGAAGGGUCUCAAA | – | – | 26.9 nM | 22.8 nM
AAAGCAACAUGAGGAUCACCCAUGUAGGAUAUCGCUAUUGUAAUCAUGAAACAUGAUUACAAUAGCGAGAAGGACAUAUGCUCC | – | – | 6.61 nM | 11.2 nM
AAAGCAAUGUCAUGCUCACCGGACAGAAGGCAAUGUGGGCAGCCCGACAUGAGGAUCACCCAUGUUGAGGAUAUGUCCCGUCCU | – | – | 2.53 nM | 2.54 nM
AAAGCGUGAGGAUAUGAGGCGCCGGGCCGGUUGGUGCGGAUUCAGAAGGCACAUGAGGAUCACCCAUGUCGGUA | – | – | 41.1 nM | 96 nM
AAAGCUUCCGCCACAUGAGGAUCACCCAUGUCGUAACCGGGACAGGAUAUCCUCGAUGUAUUUGCGGAGAAGGGUCGCAGGUUA | 77.1 nM | 147 nM | – | –
AAAGUGUAAGGAUAUGCUGCUCGUCACUUGCGUGAUGAGUAGCAGAAGGUACAUGAGGAUCACCCAUGUAAAGA | – | – | 32.3 nM | 40.6 nM
AAAGUGUCAGGAUAUGCGAAGGCAUCUGACAGAUGAGGAUCGCAGAAGGGACAUGAGGAUCACCCAUGUAAAAA | – | – | 45.2 nM | 122 nM
AAAGUUGGUAGGCCCUCGGAACAUGAGGAUCACCCAUGUAAGGAGGAUAUGCCCGGUACCCGCUGGCAGAAGGCCUUAUAAUAA | – | – | 10.5 nM | 61.6 nM
AAAUAAAGGAUUAAGGAUAUAUCACAUGAAACAUGAGGAUCACCCAUGUAAUAAUAUAAAGGGUGAUAGAAGGUAGUUUAUAAAUA | 415 nM | 440 nM | – | –
AAAUCAGUAGGAUAUACGAUUUUGUACUAGACAGAGGAACCACAUGAGGAUCACCCAUGUAGAAGGACUAGAUA | – | – | 16.4 nM | 13.9 nM
AAAUCGGUAGAGGAUAUUGUACAGGAAACGGUGCGAGAAGGUUGCACAUGAGGAUCACCCAUGUUUAGUUGCGA | – | – | 34.9 nM | 34 nM
AAAUGCCUGUCGAUGCUCGACAUGAGGAUCACCCAUGUACAGCAGGAUAUGCGGAACUAACUCGUGCAGAAGGGCUGUACCUAA | – | – | 102 nM | 144 nM
AAAUUAAGAAGAGGAUAUUGACAUGAGGAUCACCCAUGUAUUUGGGAGUGUUUACUGAAUUCUUACGAGAAGGCUUACGAACUU | – | – | – | 190 nM

Sequence | apparent Kd [1] | apparent Kd [2] | apparent Kd [3] | apparent Kd [4]
AAAUUCAGAGGAUAUGCGCAUAGAUAAGACUUUGUUUCUUAACAUGAGGAUCACCCAUGUAGAAGGCUGUACCC | – | – | 17.9 nM | 20.1 nM
AAAUUGGUAGAGGAUAUCGGAUAGGAUUUACUGCGAGAAGGCUGCACAUGAGGAUCACCCAUGUUCUGUUGCGA | – | – | 25.1 nM | 26 nM
AACAAAUAUGAUCAUUAUGUAAGGCAGGAUAUCCCACAUGAGGAUCACCCAUGUACAGUACAUAGGGAGAAGGGCCGAAUGGGA | 72 nM | 6.8 nM | – | –
AACAAGUCAGGAUAUGUUAAAGGUUACGAAAGGGAUAAAGGGCAGAAGGGACAUGAGGAUCACCCAUGUAAUAA | – | – | 58 nM | 50.2 nM
AACAAUCUAUCUGAGGAUAUCAUGAAAUAAACAUGAGGAUCACCCAUGUGUAGGAAAACUGCAUAUGAGAAGGCAGAUAGAUUGA | 930 nM | 43.5 nM | – | –
AACACGAGAGGUGUUGUCUAACCACAUGAGGAUCACCCAUGUAAGGAUAUCGCGGCUAUCGGCAUCGAGAAGGUACAGGGAGCA | – | – | 16.2 nM | 31.4 nM
AACAGCUCGUCAGGAUAUACAACACUGCUUCGGCAGAAUGAUAAGAUAACAUGAGGAUCACCCAUGUAGAAGGGACGAGCUGAA | – | – | 6.01 nM | 8.32 nM
AACAGCUCGUCAGGAUAUAUUAUCUUUUAAUGUAUUAAUGUACAUGAGGAUCACCCAUGUUGUUUGUAGAAGGGACGAGCUGAA | – | – | 8.88 nM | 9.34 nM
AACAGGACAGGAUAUACAUGAGGAUCACCCAUGUAGGAAACAAGCAGAGUACCAAAAAGUAGAAGGGUCAUGGA | – | – | 60.2 nM | 79.5 nM
AACAGUACAGGAUAUACAUGAGGAUCACCCAUGUGAGAAACCACUGGCGUACCAGAAAGUAGAAGGGUACUGGA | – | – | 79.7 nM | 97.8 nM
AACAGUACAGGAUAUACAUGAGGAUCACCCAUGUGAGCGUUAAGUGCCGUAGCACAAAGUAGAAGGGUACUGGA | – | – | 29.9 nM | 92.5 nM
AACAGUCUAGAGGAUAUGCUGGAUUAAAAUCUGGCAGAAGGCUGGACAUGAGGAUCACCCAUGUAAAUACUACC | – | – | 33.6 nM | 162 nM
AACAUCGCAGGAUAUUCGUGCUCAGACAUGAGGAUCACCCAUGUUUGGUGGGUUGGAGAAGGAGAAGGGCGAUGGA | – | – | 103 nM | 137 nM
AACAUGUCAGGAUAUGCAACAGGAGACUGACACGCGAGUGAGCAGAAGGGACAUGAGGAUCACCCAUGUUCAAA | – | – | 19.1 nM | 17.4 nM
AACCAACAUGAGGAUCACCCAUGUCAACCCAAGGCAGGAUAUGCGAGAAUAACAAUGGGAGCAGAAGGGCCGACCU | 110 nM | 54.9 nM | – | –
AACCCUGCCUAGGAUAUACAAAAGUCACAGCUGGUAGAAGGAGGCACAUGAGGAUCACCCAUGUCACCUCGCUU | – | – | 13.4 nM | 13.7 nM
AACCUAUUACAGAAGGCCAGCUACAUGAGGAUCACCCAUGUCGAGUCAUGGAGGAUAUGUAGUAAUUCACUCACAGAUGAGUAC | 28.9 nM | 5.78 nM | – | –
AACCUAUUACAGAAGGCCAGCUACAUGAGGAUCACCCAUGUCGAGUCAUGGAGGAUAUGUAGUAAUUUACUCGCGGAUGAGUAA | 23.8 nM | 5.35 nM | – | –

From the EternaBench riboswitch data
